In article PMC7321800 (Journal of immunology (Baltimore, Md. : 1950), 2020):
Values after ≈ are worked out from the molar mass of the structure shown. Values joined by “and” are separate entries in the source; they are usually repeats but may differ in a detail not shown here. Equal values may be shown once. “Also recorded” adds a separate entry of the source. Read-outs that look alike come from different tables or passages of the source.

Columns and labels:
[1] = biological target: T1, N. gonorrhoeae LOS sialyltransferase (Lst) (Neisseria gonorrhoeae, UniProt P72074); test: Utilization of CMP-NulO as substrate by LOS sialyltransferase; type: biochemical; details: transfer of NulO to LNnT LOS
N. gonorrhoeae F62 ΔlgtD [2] = test: Serum bactericidal assay with pooled normal human serum; type: cell-based, Neisseria gonorrhoeae; details: CMP-NulO added 15 min before or 15 min after CMP-Neu5Ac; 3.3% and 10% NHS
N. gonorrhoeae H041 [3] = test: Mouse vaginal colonization model, wild-type BALB/c mice; type: in vivo; details: strain H041; for Efficacy in clearing gonococcal colonization: 10 µg intravaginally daily, wild-type BALB/c mice; for First day with significantly lower CFU counts than saline control: 10 µg/d intravaginally, two-way ANOVA, Dunnett
[4] = Stability of CMP-NulOs in solution; type: physicochemical
[5] = system: N. gonorrhoeae strain H041; test: Mouse vaginal colonization model, human FH/C4BP transgenic mice; type: in vivo
Method in brief: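 Premarin-treated human FH/C4BP transgenic BALB/c mice, 6-8 weeks old and in diestrus, were infected intravaginally with strain H041 (n=6/group). Test compound was given intravaginally once daily, starting 2 h before infection; the 10 µg dose was given as 1 mg/ml in sterile H2O. Saline was the vehicle control. Bacterial burden was followed over time, and areas under the curve were compared by nonparametric rank sum test.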

N. gonorrhoeae H041 [6] = details: intravaginal administration; cited from earlier work
N. gonorrhoeae [7] = test: Mouse vaginal colonization model, Cmah−/− mice; type: in vivo
N. gonorrhoeae F62 ΔlgtD [8] = test: Silver-stained SDS-PAGE of LOS; type: cell-based, Neisseria gonorrhoeae; details: media containing CMP-NulO 100 µg/ml
Method in brief: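 F62 ΔlgtD was grown in liquid media with or without test compound. Protease K-treated (100 µg/ml) lysates were run on 16.5% Tris-Tricine gels with Tris-Tricine cathode buffer, and LOS was silver-stained. Slower LOS mobility than bacteria grown without test compound was taken to indicate NulO addition.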

[9] = biological target: T1, N. gonorrhoeae LOS sialyltransferase (Lst); details: tested as CMP salts; cited from earlier work
[10] = system: FH purified from human plasma; test: Factor H binding to bacteria by flow cytometry; details: for FH binding (fluorescence) relative to that seen with Neu5Ac substituted LOS / Decrease in FH binding fluorescence relative to Neu5Ac: NulO capped LNnT LOS
N. gonorrhoeae F62 ΔlgtD [11] = details: bacteria fed with the CMP salts; cited from earlier work
[12] = system: FH purified from human plasma; details: compared with Neu5Ac; cited from earlier work
N. gonorrhoeae [13] = details: cited from earlier work; for Eradication of oropharyngeal infection: men who have sex with men and commercial sex workers
N. gonorrhoeae [14] = details: cited from earlier work
[15] = F62 ΔlgtD grown with the CMP-NulO

T1 sequence (P72074 whole entry): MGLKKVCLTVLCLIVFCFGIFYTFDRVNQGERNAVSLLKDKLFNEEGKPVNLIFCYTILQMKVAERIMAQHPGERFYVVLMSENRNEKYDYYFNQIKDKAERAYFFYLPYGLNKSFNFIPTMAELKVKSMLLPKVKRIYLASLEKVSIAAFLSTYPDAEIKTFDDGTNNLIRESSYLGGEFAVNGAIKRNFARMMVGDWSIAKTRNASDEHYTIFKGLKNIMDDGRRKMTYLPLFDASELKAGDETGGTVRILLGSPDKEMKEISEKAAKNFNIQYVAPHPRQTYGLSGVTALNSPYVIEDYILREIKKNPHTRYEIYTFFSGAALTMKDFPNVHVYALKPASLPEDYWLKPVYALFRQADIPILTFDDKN

## [N-]=[N+]=N[C@@H](C1O[C@](OP(=O)(O)OC[C@H]2O[C@@H](n3ccc(N)nc3=O)C(O)C2O)(C(=O)O)CC(O)[C@H]1O)[C@H](O)CO (stereo partly drawn) [CMP-Kdn7N3]
[1]
  Substrate for Lst: served as substrates for Lst
N. gonorrhoeae F62 ΔlgtD [2]
  Prevention of Neu5Ac-mediated serum resistance: ineffective in preventing CMP-Neu5Ac-mediated serum resistance

## Nc1ccn([C@@H]2O[C@H](COP(=O)(O)O[C@@]3(C(=O)O)C[C@H](O)[C@@H](O)[C@H]([C@H](O)[C@H](O)CO)O3)[C@@H](O)[C@H]2O)c(=O)n1 [CMP-Kdn, CMP-ketodeoxynonulosonate]
N. gonorrhoeae H041 [3]
  Efficacy in clearing gonococcal colonization: equally efficacious; also recorded: as efficacious as CMP-Leg5,7Ac2
  First day with significantly lower CFU counts than saline control: 2 days
[1]
  Substrate for Lst: served as substrates for Lst
N. gonorrhoeae F62 ΔlgtD [2]
  Prevention of Neu5Ac-mediated serum resistance: effectively prevented Neu5Ac-mediated serum resistance only when added first

## CC(=O)N[C@@H]([C@@H]1O[C@](OP(=O)(O)OC[C@H]2O[C@@H](n3ccc(N)nc3=O)[C@H](O)[C@@H]2O)(C(=O)O)C[C@H](O)[C@H]1NC(C)=O)[C@@H](C)O [CMP-Leg5,7Ac2]
N. gonorrhoeae H041 [3]
  Efficacy in clearing gonococcal colonization: equally efficacious
  First day with significantly lower CFU counts than saline control: 1 days
[4]; 6 weeks at 4 °C, pH 7
  Percentage of intact CMP-NulO relative to t0: Greater than 90%
[4]; 1 h, pH 4 (data not shown)
  Percentage of intact CMP-NulO relative to t0: greater than 50%
[4]; 4 h, pH 4, 37 °C
  Percentage of intact CMP-NulO relative to t0: 4%
[4]; 24 h at 37 °C, pH 5
  Percentage of intact CMP-NulO relative to t0: about 54%
[4]; 3 days at 20 °C, pH 7
  Percentage of intact CMP-NulO relative to t0: Greater than 90%
[4]; descending order: CMP-Leg5,7Ac2, CMP-Neu5Ac9N3, CMP-Neu5Ac, CMP-Kdn, pH 4-7, 4-37 °C
  Relative stability over all test conditions: most stable
[5]; 1 µg/day intravaginally
  Efficacy: ineffective
[5]; 5 µg/day intravaginally
  Efficacy: progressively increasing efficacy; also recorded: cleared infection significantly faster
[5]; 10 µg/day intravaginally
  Efficacy: progressively increasing efficacy; also recorded: cleared infection significantly faster
N. gonorrhoeae H041 [6]
  Duration and burden of vaginal colonization of multidrug-resistant N. gonorrhoeae in mice: decreased the duration and reduced the burden of vaginal colonization
N. gonorrhoeae [7]; strain 398078, 10 µg daily
  AUC (log10 CFU): zero
N. gonorrhoeae [7]; strain 398078, swabs taken 24 h after infection, 10 µg daily
  Detection of bacteria in treated animals on day 1: unable to detect
N. gonorrhoeae [7]; strains F62 ΔlgtD and H041, 10 µg daily intravaginally
  Efficacy (rate of clearance and bacterial burden compared to saline): effective against both strains
N. gonorrhoeae F62 ΔlgtD [2]
  Prevention of Neu5Ac-mediated serum resistance: blocked CMP-Neu5Ac-mediated serum resistance when added after CMP-Neu5Ac

## CC(=O)NC1C(OC(C)=O)CC(OP(=O)(O)OCC2OC(n3ccc(N)nc3=O)C(O)C2O)(C(=O)O)OC1C(O)C(O)CO (stereo not drawn) [CMP-Neu4,5Ac2]
N. gonorrhoeae F62 ΔlgtD [8]
  Migration of LOS on silver-stained 16.5% Tricine gel: no change in migration of LOS

## CC(=O)N[C@H]1[C@H]([C@H](O)[C@H](O)COC(C)=O)O[C@@](OP(=O)(O)OC[C@H]2O[C@@H](n3ccc(N)nc3=O)[C@H](O)[C@@H]2O)(C(=O)O)C[C@@H]1O [CMP-Neu5,9Ac2]
N. gonorrhoeae H041 [3]
  Efficacy in clearing gonococcal colonization: ineffective
N. gonorrhoeae F62 ΔlgtD [2]
  Prevention of Neu5Ac-mediated serum resistance: rendered F62 ΔlgtD susceptible to 10% NHS, but not 3.3% NHS

## CC(=O)N[C@H]1[C@H]([C@H](O)[C@H](O)CN=[N+]=[N-])OC(OP(=O)(O)OC[C@H]2O[C@@H](n3ccc(N)nc3=O)[C@H](O)[C@@H]2O)(C(=O)O)C[C@@H]1O (stereo partly drawn) [CMP-Neu5Ac9N3]
N. gonorrhoeae H041 [3]
  Efficacy in clearing gonococcal colonization: equally efficacious; also recorded: as efficacious as CMP-Leg5,7Ac2
  First day with significantly lower CFU counts than saline control: 2 days

## CC(=O)N[C@H]([C@@H]1O[C@](OP(=O)(O)OC[C@H]2O[C@@H](n3ccc(N)nc3=O)[C@H](O)[C@@H]2O)(C(=O)O)C[C@H](O)[C@@H]1NC(C)=O)[C@H](C)O [CMP-Pse5,7Ac2]
[9]
  Utilization by Lst: not utilized by Lst

## [N-]=[N+]=N[C@@H]([C@H](O)[C@H](O)[C@@H](O)CC(=O)C(=O)O)[C@H](O)CO [Kdn7N3, 3,7-dideoxy-7-azido-D-glycero-D-galacto-nonulosonic acid]
[10]; [15]
  FH binding (fluorescence) relative to that seen with Neu5Ac substituted LOS: ~ 60% and ~ 62%

## O=C(O)C(=O)C[C@H](O)[C@@H](O)[C@@H](O)[C@H](O)[C@H](O)CO [Kdn, 3-deoxy-D-glycero-D-galacto-nonulosonic acid]
[10]; [15]
  FH binding (fluorescence) relative to that seen with Neu5Ac substituted LOS: ~ 60% and ~ 62%
[10]
  Decrease in FH binding fluorescence relative to Neu5Ac: ~ 40%

## CC(=O)N[C@@H]([C@@H]1O[C@](O)(C(=O)O)C[C@H](O)[C@H]1NC(C)=O)[C@@H](C)O [Leg5,7Ac2]
[10]; F62 ΔlgtD grown with the CMP-NulO, NulO substituted LOS
  FH binding compared with unsialylated bacteria: did not bind FH above levels seen with unsialylated bacteria
N. gonorrhoeae F62 ΔlgtD [11]
  Effect of NulO incorporation into LOS on bacterial resistance to complement: did not enhance bacterial resistance to complement
[9]
  Utilization by Lst: utilized by Lst
[12]
  FH binding to gonococci with NulO capped LNnT LOS: lack of detectable FH binding

## CC(=O)N[C@H]1[C@H]([C@H](O)[C@H](O)COC(C)=O)OC(O)(C(=O)O)C[C@@H]1O (stereo partly drawn) [Neu5,9Ac2]
[10]; [15]
  FH binding (fluorescence) relative to that seen with Neu5Ac substituted LOS: ~ 30%
[10]
  Decrease in FH binding fluorescence relative to Neu5Ac: ~ 70%

## CC(=O)N[C@H]1[C@H]([C@H](O)[C@H](O)CN=[N+]=[N-])OC(O)(C(=O)O)C[C@@H]1O (stereo partly drawn) [Neu5Ac9N3]
N. gonorrhoeae F62 ΔlgtD [11]
  Effect of NulO incorporation into LOS on bacterial resistance to complement: did not enhance bacterial resistance to complement
[9]
  Utilization by Lst: utilized by Lst
[12]
  FH binding to gonococci with NulO capped LNnT LOS: lack of detectable FH binding

## CO[C@H](CO)[C@@H](O)[C@@H]1OC(O)(C(=O)O)C[C@H](O)[C@H]1NC(=O)CO (stereo partly drawn) [Neu5Gc8Me, reference compound]
[9]
  Utilization by Lst: utilized by Lst
[12]
  FH binding to gonococci with NulO capped LNnT LOS: lack of detectable FH binding

## O=C(CO)N[C@H]1[C@H]([C@H](O)[C@H](O)CO)OC(O)(C(=O)O)C[C@@H]1O (stereo partly drawn) [Neu5Gc, reference compound]
[9]
  Utilization by Lst: utilized by Lst
[12]
  FH binding to gonococci with NulO capped LNnT LOS: no impact

## CC[C@H]1OC(=O)[C@@](C)(F)C(=O)[C@H](C)[C@@H](O[C@@H]2O[C@H](C)C[C@H](N(C)C)[C@H]2O)[C@](C)(OC)C[C@@H](C)C(=O)[C@H](C)[C@H]2N(CCCCn3cc(-c4cccc(N)c4)nn3)C(=O)O[C@]12C [Solithromycin, solithromycin]
N. gonorrhoeae [13]; phase III trial
  Non-inferiority versus ceftriaxone plus azithromycin: failed to meet non-inferiority criteria

## C[C@@H]1CN2c3c(cc4c(N5C(=O)OC[C@@H]5C)noc4c3F)CC3(C(=O)NC(=O)NC3=O)[C@H]2[C@H](C)O1 [Zoliflodacin, zoliflodacin]
N. gonorrhoeae [13]
  Treatment of uncomplicated urogenital infections: appear promising
  Eradication of oropharyngeal infection: failures to eradicate oropharyngeal infection

## C=CC1=C(C(=O)O)N2C(=O)[C@@H](NC(=O)/C(=N\OCC(=O)O)c3csc(N)n3)[C@H]2SC1 [cefixime]
N. gonorrhoeae [14]; strain SD-1
  MIC: 0.125 µg/mL (≈ 0.276 µM)

## CO/N=C(\C(=O)N[C@@H]1C(=O)N2C(C(=O)O)=C(CSc3nc(=O)c(=O)[nH]n3C)CS[C@H]12)c1csc(N)n1 [ceftriaxone]
N. gonorrhoeae [14]; strain CTX-r Spain
  MIC: > 2 µg/mL
N. gonorrhoeae [14]; strain H041 (WHO X)
  MIC: 2 to 4 µg/mL
N. gonorrhoeae [14]; strain SD-1
  MIC: 0.094 µg/mL (≈ 0.169 µM)
N. gonorrhoeae [14]; strain UMNJ60_06UM (NJ-60)
  MIC: 0.38 µg/mL (≈ 0.685 µM)

## O=c1ccc2ncc(=O)n3c2n1C[C@H]3CN1CCC(NCc2cc3c(cn2)OCCC3)CC1 [gepotidacin]
N. gonorrhoeae [13]
  Treatment of uncomplicated urogenital infections: appear promising
  Eradication of oropharyngeal infection: failures to eradicate oropharyngeal infection
